# Screening results (PubChem)
# Runt-CBFb FRET: Runt domain-CBFb interaction inhibition. Q01196+Q13951. Cerulean-Runt/Venus-CBFb FRET ratio 530/480, 1 h. inhibition, % at 20 µM. 220,000 tested, 0.46% active. AID 1496;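 active = inhibition over about 50% at 20 µM in the single-dose screen, limit read from the data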;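 also: 0% = DMSO wells and 100% = excess unlabeled CBFb competitor control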
#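 Doses: 20 µM compound in 1% DMSO | Material: Cerulean-labeled Runt domain protein | Amount: Each fluorescent fusion protein 100 nM | Schedule: Two 1 h room-temperature incubations shielded from light | Measured by: FRET fluorescence | Evaluation: Loss of energy transfer signal | Controls: Unlabeled CBFb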
# KLK7 zymogen act: activators of human kallikrein-7 zymogen | P49862 | purified proKLK7, EDANS-DABCYL substrate fluorescence; 100% is mature enzyme control, 0% vehicle | activation, % at 7 µM | 370,000 tested, 0.9% active | AID 652039;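 active = activation above the mean of all tested compounds plus 3 SD, computed per campaign excluding outliers beyond control limits, cut at about 13% in these data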
# MEX-5 binding: C. elegans MEX-5 TCR-2 RNA binding activity; 300,000 tested, 0.38% active; MEX-5/FITC-TCR2 RNA binding, fluorescence polarization; stronger effect = lower value; Q9XUB2; activity score (negative = inhibition of binding), % at 10 µM;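 active = inhibition past about -25% in most replicates, and total fluorescence under double the plate's negative control median, limit read from the data; inconclusive = replicates evenly split on the limit, or fluorescence at least double controls; inactive = too little inhibition in most replicates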;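 also: 0% = DMSO and -100% = 5 µM competing unlabeled TCR2 RNA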
# Target sequence (Q9XUB2 whole entry, looked up): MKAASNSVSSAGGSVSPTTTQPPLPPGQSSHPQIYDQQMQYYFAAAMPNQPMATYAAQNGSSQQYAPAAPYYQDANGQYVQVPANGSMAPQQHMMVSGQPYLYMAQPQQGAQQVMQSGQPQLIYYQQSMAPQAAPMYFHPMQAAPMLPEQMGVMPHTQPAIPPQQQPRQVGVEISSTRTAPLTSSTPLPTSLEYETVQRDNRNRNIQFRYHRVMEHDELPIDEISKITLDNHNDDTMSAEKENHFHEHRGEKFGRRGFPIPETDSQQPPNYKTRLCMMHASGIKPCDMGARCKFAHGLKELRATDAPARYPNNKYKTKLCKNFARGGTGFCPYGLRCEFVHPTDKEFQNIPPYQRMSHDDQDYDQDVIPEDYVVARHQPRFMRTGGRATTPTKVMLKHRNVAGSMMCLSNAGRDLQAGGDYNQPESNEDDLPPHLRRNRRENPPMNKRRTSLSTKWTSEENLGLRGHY
# Runt-SMMHC FRET: blocks binding of human RUNX1 Runt domain to CBFb-SMMHC; Q01196+Q13951; Cerulean-Runt/Venus-CBFb-SMMHC FRET ratio 530/480, 1 h; inhibition, % at 20 µM; 220,000 tested, 0.74% active; AID 1434;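 active = mean inhibition across duplicate retests at 20 µM reaching about 50%, limit read from the data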;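 also: 0% = DMSO wells and 100% = wells with excess untagged CBFb-SMMHC; inhibitors lower the FRET ratio by blocking Runt binding to CBFb-SMMHC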
# RanGTP-Imp inh: inhibitors of RanGTP-importin-beta interaction, primary screen, biochemical, FRET, CFP-Ran, YFP-importin-beta, homogeneous; inhibition, % (concentration not given with the values); cell-free CFP-Ran/YFP-importin-beta FRET ratio; 300,000 tested, 1.1% active;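 active = more than half of the replicate wells show a fall in the fluorescence ratio signal beyond about 16%, limit read from the data, passing the limit was not always enough; inconclusive = exactly half of the replicate wells pass the set limit; inactive = fewer than half of replicates pass the limit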;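 also: 0% = DMSO wells and 100% = Ran loaded with GDP instead of GTP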
# Active calls of the source: *; ? = inconclusive; . = no result given. Shown are actives, neighbours in structure and some others; about 2.1% of the full set was active somewhere.
SMILES,Runt-CBFb FRET,KLK7 zymogen act,MEX-5 binding,Runt-SMMHC FRET,RanGTP-Imp inh
CN1CCc2c(sc3c2C(=O)NC(c2ccccc2)N3)C1 (configuration not stated),106*,-1,-10,76*,5
CC1(C(=O)NCCC#N)CCN1C(=O)C1(c2ccccc2)CC1 (configuration not stated),.,0,.,.,.
CC(NC(=O)c1ccccc1Br)c1nnc(SCC(=O)NC2CCCCC2)n1C (configuration not stated),.,-1,-4,.,2
CCCCn1c2nc3ccccc3nc2c2c(=N)oc(C)nc21,46,-11,.,79*,.
OCCNc1nc2ccccc2nc1NCCO,1,5,-1,4,4
CCOC(=O)c1sc(Nc2nc3ccc(OC)cc3s2)cc1C,6,-14,4,62*,-1
Cc1c(C(=O)NCCN(C)C)oc2ccc(S(=O)(=O)N3CCC4(CC3)OCCO4)cc12,.,0,-1,.,23*
COCC(=O)N(C)c1nnc(-c2cnccn2)s1,3,32*,0,-4,0
COC(=O)C1=C(C(=O)OC)C2C(C)=CC(C)=CN2C(C(=O)OC)=C1C(=O)OC (configuration not stated),2,2,-7,9,72*
CCOc1cc(C2C(C#N)=C(N)Oc3cc(N)ccc32)ccc1O (configuration not stated),.,8,-5,.,69*
Cc1ccc2cc(NC(=O)C3(C)CCN3CC(C)C)ccc2n1 (configuration not stated),.,0,.,.,.
O=c1[nH]c(Nc2ccc(F)cc2)cc2ccccc12,13,0,-15,15,54*
COc1cc(C2C3=C(CC(C)(C)CC3=O)N(C)C3=C2C(=O)CC(C)(C)C3)ccc1O,.,0,-6,.,11
CCCCCCCCOc1ccc(C2OC34CCCCC3C(C#N)(C#N)C2(C#N)C(=N)O4)cc1 (configuration not stated),25,.,-87*,56*,44*
Cc1c(C(=O)N2CCC2(C)C(=O)O)oc2ccccc12 (configuration not stated),.,0,.,.,.
CCn1c(/C=C/c2c[nH]c3ccccc23)nc2ccccc2c1=O,-3,0,-1,0,12
N=c1oc2cc(O)ccc2cc1C(=O)Nc1ccc(Cl)cc1,.,9,2,.,170*
COc1cc(-c2nc3cnccn3c2Nc2c(C)cccc2C)ccc1O,12,-4,-1,18,52*
O=C(O)c1cc(S(=O)(=O)O)cc(Nc2c3ccccc3nc3ccccc23)c1O,.,0,-4,.,102*
Cc1ccc2nc(NC(=O)c3ccc(Cl)s3)sc2c1,2,0,0,1,-2
O=C(O)c1cc(O)c2c(c1)[C@H]([C@H]1c3cc(C(=O)O)cc(O)c3C(=O)c3c(O[C@@H]4O[C@H](CO)[C@@H](O)[C@H](O)[C@H]4O)cccc31)c1cccc(OC3O[C@H](CO)[C@@H](O)[C@H](O)[C@H]3O)c1C2=O (some centres not stated),.,0,-98*,.,-43
CC1CCc2c(sc3ncn4c(SCC(=O)NCc5ccco5)nnc4c23)C1 (configuration not stated),-3,0,-3,-1,0
CCCCCn1c(=NC(=O)c2cccnc2)c(C#N)cc2c(=O)n3cccc(C)c3nc21,.,-12,-2,.,144*
CCOc1ccccc1-c1ccc2nccn2c1,.,-1,.,.,.
COc1ccc2cc(N=Cc3nc(-c4ccc(C)cc4)oc3O)cnc2c1,-14,1,-47*,-158,7
SMILES,Runt-CBFb FRET,KLK7 zymogen act,MEX-5 binding,Runt-SMMHC FRET,RanGTP-Imp inh
O=C(c1nc2ccccn2c1CN1CCCC(O)C1)N1CCN(C2CCCCC2)CC1 (configuration not stated),.,1,-9,.,103*
CCN(C(=O)c1cc2c(=O)n3ccccc3nc2s1)C1CCCCC1,.,12,3,.,5
O=C(NCCNC(=O)c1ccccc1F)c1ccco1,.,0,-3,.,5
Cc1nc2sc(-c3ccccc3)cc2c(=O)n1-n1cccc1,0,0,-1,0,0
Cc1ccc(-c2cc(-c3ccco3)c(C#N)c(=O)[nH]2)cc1,-226,-4,-40*,-98,-45
O=[N+]([O-])c1cccc(N=Cc2sc3ccccc3c2O)c1,47,0,-2,87*,-1
O=c1ccc2[n+]([O-])c3ccc(O)cc3oc-2c1,7,-7,-81*,9,?
CCOC(=O)C1=C(C)NC2=C(C(=O)CCC2)C1c1cccs1 (configuration not stated),-1,3,1,2,0
COc1cc(Br)cc(/C=N/NC(=O)Cc2ccccc2)c1O,.,-47,-4,.,-2
O=C(N/N=C/c1sc(=O)[nH]c1-[n+]1ccc2ccccc2c1)c1ccccc1[O-],.,1,-14,.,24*
Nc1ccn([C@@H]2O[C@H](C(=O)NCC(F)(F)F)[C@@H](O)[C@H]2O)c(=O)n1,.,1,.,.,.
Cc1nc(C(=O)O)cc2c1[nH]c1ccccc12,.,59*,-13,.,9
COc1cc2c(cc1OC)C1CC(=O)C(CC(C)C)CN1CC2 (configuration not stated),.,-3,-2,.,-2
N=c1oc2c3c4c(cc2cc1C(=O)Nc1ccccc1)CCCN4CCC3,32,.,?,61*,133*
CCCc1c(C(=O)N/N=C(\C)c2cc(C)sc2C)nnn1-c1nonc1N,.,0,.,.,.
N#C/C(=C\c1ccc(N2CCOCC2)o1)C(=O)NCCc1ccccc1,14,1,33,94*,53*
Cc1ccc(C)c(S(=O)(=O)NCC(=O)Nc2ccc3c(c2)OCO3)c1,.,0,-2,.,1
Cc1ccc(C2NC(=O)c3c(sc4c3CCN(C)C4)N2)s1 (configuration not stated),42,6,-7,136*,114*
Cc1n[nH]c(C)c1Sc1ccccc1N=Cc1cc(Cl)cc([N+](=O)[O-])c1O,3,.,-51*,-2,-2
CC(C)(C)C1CCc2c(sc(NC(=O)c3ccco3)c2C(N)=O)C1 (configuration not stated),-2,-1,.,2,.
C[C@@H]1CC=C[C@H]2[C@H]1C(=O)N(Cc1ccccc1)[C@H]2c1ccc(F)c(-c2ccc(N(C)C)cc2)c1,4,-2,3,2,-3
O=C(O)C1CCCCC1C(=O)Nc1ccccc1Cl (configuration not stated),1,0,-2,-3,0
Cc1ccccc1C(=O)NC(CC(C)C)C(=O)NCC(C)(C)N1CCOCC1 (configuration not stated),.,0,.,.,.
CN1CCN(S(=O)(=O)c2ccc(N(C)Cc3cccc(F)c3)nc2)CC1,.,1,.,.,.
COc1cc(C2C(C#N)=C(N)Oc3cc(O)ccc32)cc2c1OCO2 (configuration not stated),11,-1,-5,41,42*
SMILES,Runt-CBFb FRET,KLK7 zymogen act,MEX-5 binding,Runt-SMMHC FRET,RanGTP-Imp inh
O=C(c1[nH]c(C(F)(F)F)nc1-c1ccccc1)N1CCN(c2ccccn2)CC1,.,0,.,.,.
COc1cc2c(cc1OC)C(c1ccc(-c3cc(Cl)ccc3Cl)o1)=NCC2,0,.,-1,-4,-4
O=C(Cn1cnc2ccc(Cl)cc2c1=O)NC1CCS(=O)(=O)C1 (configuration not stated),.,-1,.,.,.
CCCCNc1nc2sc3c(c2c(=O)n1-c1cccc(Cl)c1)CCN(C)C3,49,1,.,126*,30*
COc1cccc(OC(C)c2ccnc3nc(/N=C/N(C)C)nn23)c1 (configuration not stated),3,3,-3,3,7
O=C(O)c1cc(N2CCCCC2)nc2ccccc12,.,2,.,.,.
